Assay results taken from ChEMBL document CHEMBL1122430, “Nucleosides. 123. Synthesis of antiviral nucleosides: 5-substituted 1-(2-deoxy-2-halogeno-beta-D-arabinofuranosyl)cytosines and -uracils. Some structure-activity relationships” (1983).

Tests used:
Type in all cases: functional
[1] = system: Human alphaherpesvirus 2; assay: Antiherpetic activity against HSV-2; conditions: read-out: ED50 (the source's name)
Outline: (§1)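 Plaque-reduction assay on Vero cell monolayers infected with HSV-1 or HSV-2 (strain G). ED50 is the dose that cuts plaque number by 50%.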

[2] = system: Human alphaherpesvirus 1; assay: Antiherpetic activity against HSV-1; conditions: read-out: ED50 (the source's name); outline: as §1
[3] = system: Lymphocytic cell line; assay: Inhibition of growth of normal human lymphocytic cells; conditions: read-out: ID50 (the source's name)
[4] = Homo sapiens, Lymphocytic cell line

SMILES | EC50 ([1]; Human alphaherpesvirus 2) [nM] | EC50 ([2]; Human alphaherpesvirus 1) [nM] | IC50 [3, 4] [nM] | EC50 [1] [nM] | EC50 [2] [nM] | IC50 [3] [nM]
Nc1nc(=O)n([C@@H]2O[C@H](CO)[C@@H](O)[C@@H]2Cl)cc1Br | > 100000 | > 100000 | > 100000 |  |  | 
Nc1ccn([C@@H]2O[C@H](CO)[C@@H](O)[C@@H]2Cl)c(=O)n1 | 3800 | 110 | 6 |  |  | 
Nc1ccn([C@@H]2O[C@H](CO)[C@@H](O)[C@@H]2Br)c(=O)n1 | 4400 | 3200 | 200 |  |  | 
Nc1nc(=O)n([C@@H]2O[C@H](CO)[C@@H](O)[C@H]2F)cc1I (stereo in doubt; 9) |  |  |  | 27400 | 17900 | 1900
Nc1nc(=O)n([C@@H]2O[C@H](CO)[C@@H](O)[C@@H]2Br)cc1I | 2200 | 9500 | 200 |  |  | 
Cc1cn([C@@H]2O[C@H](CO)[C@@H](O)[C@@H]2Cl)c(=O)[nH]c1=O | > 100000 | > 100000 | > 100000 |  |  | 
Nc1nc(=O)n([C@H]2O[C@@H](CO)[C@H](O)[C@H]2F)cc1Br | 20 | 190 | 5000 |  |  | 
O=c1ccn([C@@H]2O[C@H](CO)[C@@H](O)[C@H]2F)c(=O)[nH]1 | 6000 | 800 | > 100000 |  |  | 
Nc1nc(=O)n([C@@H]2O[C@H](CO)[C@@H](O)[C@H]2F)cc1I (stereo in doubt; 3A) |  |  |  | 10 | 10 | 8600
Cc1cn([C@@H]2O[C@H](CO)[C@@H](O)[C@@H]2F)c(=O)nc1N | 800 | 640 | 800 |  |  | 
Nc1nc(=O)n([C@@H]2O[C@H](CO)[C@@H](O)[C@@H]2Cl)cc1I | 90 | 3400 | 3500 |  |  | 
O=c1[nH]c(=O)n([C@@H]2O[C@H](CO)[C@@H](O)[C@H]2F)cc1I | 55 | 25 | 3300 |  |  | 
Nc1ccn([C@@H]2O[C@H](CO)[C@@H](O)[C@@H]2F)c(=O)n1 | 300 | 120 | 600 |  |  | 
Cc1cn([C@@H]2O[C@H](CO)[C@@H](O)[C@@H]2F)c(=O)[nH]c1=O [5-METHYL-2'-FLUOROARAURACIL] | 13 | 13 | 1000 |  |  | 
Nc1nc(=O)n([C@@H]2O[C@H](CO)[C@@H](O)[C@@H]2Br)cc1Br | > 100000 | > 100000 | 4500 |  |  | 
Cc1cn([C@@H]2O[C@H](CO)[C@@H](O)[C@@H]2Br)c(=O)[nH]c1=O | > 100000 | > 100000 | 8000 |  |  | 
Cc1cn([C@@H]2O[C@H](CO)[C@@H](O)[C@@H]2Br)c(=O)nc1N | 26200 | > 100000 | 34000 |  |  | 
O=c1[nH]c(=O)n([C@H]2O[C@@H](CO)[C@H](O)[C@H]2F)cc1Br | 70 | 110 | 900 |  |  | 
Cc1cn([C@@H]2O[C@H](CO)[C@@H](O)[C@@H]2Cl)c(=O)nc1N | 220 | > 100000 | 20000 |  |  | 
